Reference: ChEMBL document CHEMBL1158416, “Synthesis of yashabushidiol and its analogues and their cytotoxic activity against cancer cell lines” (Bioorg Med Chem Lett, 2009)
In brackets after ≈: the same amount, converted by molar mass.

Assays:
Assay type in all cases: functional, cell-based
THP-1 = assay: Antiproliferative activity against human THP1 cells after 48 hrs by MTT assay; settings: THP-1, 48 h
Summary of the method: (§1)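 Cells in exponential growth exposed to a range of test concentrations for 48 h; growth inhibition read by MTT. IC50 taken as the concentration giving a 50% fall in cell number relative to untreated control cultures, derived by regression analysis.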

U-937 = assay: Antiproliferative activity against human U937 cells after 48 hrs by MTT assay; settings: U-937, 48 h; summary of the method: as §1
A-375 = assay: Antiproliferative activity against human A375 cells after 48 hrs by MTT assay; settings: A-375, 48 h; summary of the method: as §1

Structure (SMILES)	IC50 (THP-1)	IC50 (U-937)	IC50 (A-375)
Oc1ccc(CC[C@@H](O)C[C@@H](O)CCc2ccccc2)cc1	12.6 µg/mL (≈ 42 µM)	33 µg/mL (≈ 110 µM)	57.8 µg/mL (≈ 192 µM)
Oc1ccc(CC[C@H](O)C[C@@H](O)CCc2ccccc2)cc1	12.8 µg/mL (≈ 42.7 µM)	31.1 µg/mL (≈ 103 µM)	56.3 µg/mL (≈ 187 µM)
O[C@@H](CCc1ccccc1)C[C@@H](O)CCc1ccccc1	99.8 µg/mL (≈ 351 µM)	128 µg/mL (≈ 451 µM)	148 µg/mL (≈ 520 µM)
O[C@H](CCc1ccccc1)C[C@@H](O)CCc1ccccc1	40.5 µg/mL (≈ 142 µM)	188 µg/mL (≈ 660 µM)	164 µg/mL (≈ 578 µM)
COc1cc(CC[C@H](O)C[C@@H](O)CCc2ccccc2)ccc1O	42.7 µg/mL (≈ 129 µM)	27.7 µg/mL (≈ 83.7 µM)	69.1 µg/mL (≈ 209 µM)
COc1cc(CC[C@@H](O)C[C@@H](O)CCc2ccccc2)ccc1O	72.2 µg/mL (≈ 219 µM)	32.7 µg/mL (≈ 98.9 µM)	75.2 µg/mL (≈ 228 µM)
